Measurements reported in BindingDB's records for doi:10.1021/np500803e (Chungbuk National University, 2015).

target: Signal transducer and activator of transcription 3 (Homo sapiens, UniProt P40763); experiment: Inhibition of IL6-induced STAT3 activation in human Hep3B cells after 12 hrs by luciferase assay
Outline: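 Hep3B cells stably carrying a pSTAT3-luciferase reporter, 2 × 10^4 cells/well, grown 24 h, then switched to serum-free medium. Stimulated with IL-6 (10 ng/mL) with or without sample for 12 h. Luciferase activity then read. IC50 taken as the mean of triplicate experiments. Stattic and genistein used as positive controls.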

Chain of Signal transducer and activator of transcription 3 (P40763 whole entry): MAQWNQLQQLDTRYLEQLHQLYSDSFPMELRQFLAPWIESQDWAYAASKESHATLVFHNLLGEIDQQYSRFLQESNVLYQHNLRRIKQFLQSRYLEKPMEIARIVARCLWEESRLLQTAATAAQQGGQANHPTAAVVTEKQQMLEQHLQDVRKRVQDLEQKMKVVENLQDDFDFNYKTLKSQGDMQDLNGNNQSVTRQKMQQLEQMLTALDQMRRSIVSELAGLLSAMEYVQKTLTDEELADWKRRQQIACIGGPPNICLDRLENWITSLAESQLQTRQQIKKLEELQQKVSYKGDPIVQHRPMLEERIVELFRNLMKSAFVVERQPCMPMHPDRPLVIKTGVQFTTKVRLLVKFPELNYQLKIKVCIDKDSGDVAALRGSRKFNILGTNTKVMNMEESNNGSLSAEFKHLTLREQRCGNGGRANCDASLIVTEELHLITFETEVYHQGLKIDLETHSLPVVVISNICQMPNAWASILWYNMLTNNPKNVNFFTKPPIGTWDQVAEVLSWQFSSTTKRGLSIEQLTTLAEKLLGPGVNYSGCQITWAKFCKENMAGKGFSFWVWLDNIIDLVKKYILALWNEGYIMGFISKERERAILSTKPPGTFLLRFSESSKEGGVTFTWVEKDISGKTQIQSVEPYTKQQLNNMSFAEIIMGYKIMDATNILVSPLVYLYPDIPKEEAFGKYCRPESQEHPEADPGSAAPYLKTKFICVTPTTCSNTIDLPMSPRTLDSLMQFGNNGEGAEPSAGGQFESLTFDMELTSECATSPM

| Compound | IC50 |
| --- | --- |
| CC(C)(/C=C/C[C@](C)(O[C@@H]1O[C@H](CO[C@@H]2O[C@H](CO)[C@@H](O)[C@H](O)[C@H]2O)[C@@H](O)[C@H](O)[C@H]1O)[C@H]1CC[C@]2(C)[C@@H]1[C@H](O)C[C@@H]1[C@@]3(C)C[C@@H](O)[C@H](O)C(C)(C)[C@@H]3CC[C@]12C)OO | > 30 µM |
| CC(C)/C=C/C[C@](C)(O[C@@H]1O[C@H](CO[C@@H]2O[C@@H](C)[C@H](O)[C@@H](O)[C@H]2O)[C@@H](O)[C@H](O)[C@H]1O)[C@H]1CC[C@]2(C)[C@@H]1[C@H](O)C[C@@H]1[C@@]3(C)C[C@@H](O)[C@H](O[C@@H]4O[C@H](CO)[C@@H](O)[C@H](O)[C@H]4O[C@@H]4O[C@H](CO)[C@@H](O)[C@H](O)[C@H]4O)C(C)(C)[C@@H]3CC[C@]12C | > 30 µM |
| CC(C)(/C=C/C[C@](C)(O[C@@H]1O[C@H](CO)[C@@H](O)[C@H](O)[C@H]1O)[C@H]1CC[C@]2(C)[C@@H]1[C@H](O)C[C@@H]1[C@@]3(C)C[C@@H](O)[C@H](O[C@@H]4O[C@H](CO)[C@@H](O)[C@H](O)[C@H]4O[C@@H]4O[C@H](CO)[C@@H](O)[C@H](O)[C@H]4O)C(C)(C)[C@@H]3CC[C@]12C)OO | > 30 µM |
| C[C@@H]1O[C@@H](OC[C@H]2O[C@@H](O[C@@](C)(C/C=C/C(C)(C)OO)[C@H]3CC[C@]4(C)[C@@H]3[C@H](O)C[C@@H]3[C@@]5(C)C[C@@H](O)[C@H](O[C@@H]6O[C@H](CO)[C@@H](O)[C@H](O)[C@H]6O[C@@H]6O[C@H](CO)[C@@H](O)[C@H](O)[C@H]6O)C(C)(C)[C@@H]5CC[C@]34C)[C@H](O)[C@@H](O)[C@@H]2O)[C@H](O)[C@H](O)[C@H]1O | > 30 µM |
| CC(C)/C=C/C[C@](C)(O[C@@H]1O[C@H](CO[C@@H]2O[C@@H](C)[C@H](O)[C@@H](O)[C@H]2O)[C@@H](O)[C@H](O)[C@H]1O)[C@H]1CC[C@]2(C)[C@@H]1[C@H](O)C[C@@H]1[C@@]3(C)CC[C@H](O[C@@H]4O[C@H](CO)[C@@H](O)[C@H](O)[C@H]4O[C@@H]4O[C@H](CO)[C@@H](O)[C@H](O)[C@H]4O)C(C)(C)[C@@H]3CC[C@]12C | 4 µM |
| C[C@@H]1O[C@@H](OC[C@H]2O[C@@H](O[C@@](C)(C/C=C/C(C)(C)O)[C@H]3CC[C@]4(C)[C@@H]3[C@H](O)C[C@@H]3[C@@]5(C)C[C@@H](O)[C@H](O[C@@H]6O[C@H](CO)[C@@H](O)[C@H](O)[C@H]6O)C(C)(C)[C@@H]5CC[C@]34C)[C@H](O)[C@@H](O)[C@@H]2O)[C@H](O)[C@H](O)[C@H]1O | 17.1 µM |
| CC(C)/C=C/C[C@](C)(O[C@@H]1O[C@H](CO[C@@H]2O[C@@H](C)[C@H](O)[C@@H](O)[C@H]2O)[C@@H](O)[C@H](O)[C@H]1O)[C@H]1CC[C@]2(C)[C@@H]1[C@H](O)C[C@@H]1[C@@]3(C)C[C@@H](O)[C@H](O[C@@H]4O[C@H](CO)[C@@H](O)[C@H](O)[C@H]4O)C(C)(C)[C@@H]3CC[C@]12C | 17.6 µM |

The remaining molecules from weak to strong by IC50, led by results:

| IC50 | Compound |
| --- | --- |
| 19.2 µM | C=C(C)C(=O)CC[C@](C)(O[C@@H]1O[C@H](CO[C@@H]2O[C@@H](C)[C@H](O)[C@@H](O)[C@H]2O)[C@@H](O)[C@H](O)[C@H]1O)[C@H]1CC[C@]2(C)[C@@H]1[C@H](O)C[C@@H]1[C@@]3(C)C[C@@H](O)[C@H](O[C@@H]4O[C@H](CO)[C@@H](O)[C@H](O)[C@H]4O[C@@H]4O[C@H](CO)[C@@H](O)[C@H](O)[C@H]4O)C(C)(C)[C@@H]3CC[C@]12C |
| 0.59 µM | C=C(C)C(=O)CC[C@](C)(O[C@@H]1O[C@H](CO[C@@H]2O[C@@H](C)[C@H](O)[C@@H](O)[C@H]2O)[C@@H](O)[C@H](O)[C@H]1O)[C@H]1CC[C@]2(C)[C@@H]1[C@H](O)C[C@@H]1[C@@]3(C)C[C@@H](O)[C@H](O)C(C)(C)[C@@H]3CC[C@]12C |
| 0.5 µM | CC(C)/C=C/C[C@](C)(O[C@@H]1O[C@H](CO[C@@H]2O[C@@H](C)[C@H](O)[C@@H](O)[C@H]2O)[C@@H](O)[C@H](O)[C@H]1O)[C@H]1CC[C@]2(C)[C@@H]1[C@H](O)C[C@@H]1[C@@]3(C)C[C@@H](O)[C@H](O)C(C)(C)[C@@H]3CC[C@]12C |
| 0.27 µM | C=C(C)C(=O)CC[C@](C)(O[C@@H]1O[C@H](CO[C@@H]2O[C@H](CO)[C@@H](O)[C@H](O)[C@H]2O)[C@@H](O)[C@H](O)[C@H]1O)[C@H]1CC[C@]2(C)[C@@H]1[C@H](O)C[C@@H]1[C@@]3(C)C[C@@H](O)[C@H](O)C(C)(C)[C@@H]3CC[C@]12C |
